# Results taken from PMC12679430 (RSC Advances, 2025).
# How the values were obtained:
# [1] = Microsomal stability assay; assay type: in vitro ADME; settings: human, human liver microsomes, pH 7.4
# [2] = tested on: human normal cervical epithelial cells (HcerEpic); assay: Toxicity in normal cervical epithelial cells; assay type: cell-based; settings: Epithelial cell, read-out: IC50, HcerEpic
# Outline: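 Cells grown in IMDM with 20% FBS, 100 U/mL penicillin and 100 µg mL−1 streptomycin at 37 °C, humidified 5% CO2. Serially diluted test compound applied for 72 h. Alamar blue (1 mM stock solution) then added for another 5–6 h, with the signal read at 530/590 nm. Data normalised to DMSO vehicle, mean of three independent measurements, and IC50 fitted from the curves.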
# [3] = tested on: SiHa cells; assay: Antiproliferative assay; assay type: cell-based; settings: Homo sapiens, 72 h, read-out: Antiproliferative IC50, SiHa
# [4] = tested on: Hela cells; assay: Antiproliferative assay; assay type: cell-based; settings: Homo sapiens, 72 h, read-out: Antiproliferative IC50, Hela
# [5] = in clinical; cited from earlier work
half-life at 0.5 µM [1] [h],IC50 [4] [µM],Compound,IC50 [2] [µM],IC50 [3] [µM],dose-limiting toxicities [5]
6.7,6.8 ± 0.35,O=C(CCCCCCNC(=O)c1cnc(N(c2ccccc2)c2ccccc2)nc1)NO [ACY1215],> 50,11.3 ± 0.8,–
–,–,O=C(NO)c1ccc(CN(c2cnccn2)c2cnccn2)cc1 [KA2507],–,–,no dose-limiting toxicities
